Data reported in ChEMBL document CHEMBL1914406, “Inhibitory effect of novel 5-O-acyl juglones on mammalian DNA polymerase activity, cancer cell growth and inflammatory response” (Bioorg Med Chem, 2011).
Activity calls are given as the source filed them. The rule behind the calls is not given here.

How the values were obtained:
[1] = target: DNA-directed DNA/RNA polymerase mu (Homo sapiens, UniProt Q9NP87); assay: Inhibition of His-tagged human DNA polymerase mu using poly(dA)/oligo(dT)18 (A/T = 2/1) and dTTP as the DNA template-primer and nucleotide substrate after 60 mins
Chain of DNA-directed DNA/RNA polymerase mu (Q9NP87 whole entry): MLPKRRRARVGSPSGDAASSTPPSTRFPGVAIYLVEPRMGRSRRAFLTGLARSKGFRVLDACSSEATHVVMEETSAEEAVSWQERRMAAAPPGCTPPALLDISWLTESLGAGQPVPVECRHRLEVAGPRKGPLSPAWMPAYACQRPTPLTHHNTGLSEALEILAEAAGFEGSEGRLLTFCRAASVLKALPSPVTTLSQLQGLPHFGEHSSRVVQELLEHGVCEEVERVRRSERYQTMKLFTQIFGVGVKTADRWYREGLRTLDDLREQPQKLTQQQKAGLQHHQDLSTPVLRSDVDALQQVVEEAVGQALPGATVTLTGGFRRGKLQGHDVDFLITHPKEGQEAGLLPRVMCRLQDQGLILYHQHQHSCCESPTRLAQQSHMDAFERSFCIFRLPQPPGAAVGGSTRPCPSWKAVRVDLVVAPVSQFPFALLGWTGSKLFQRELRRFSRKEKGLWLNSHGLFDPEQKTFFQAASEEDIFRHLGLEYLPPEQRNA
Procedure, shortened: (§1)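 Compound in DMSO, sonicated 30 s. Premixed 0 °C, 10 min with enzyme (0.05 units) in 50 mM Tris-HCl pH 7.5, 1 mM DTT, 50% glycerol, 0.1 mM EDTA, then added to standard reaction mixture. Template-primers: poly(dA)/oligo(dT)18 (2/1) for pols, oligo(dT)18 for TdT, poly(rA)/oligo(dT)18 for HIV-1 RT, with [3H]dTTP. 60 min at 37 °C (Taq 74 °C). Activity relative to no-inhibitor control; mean ± SE of three experiments.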

[2] = target: DNA polymerase eta (Homo sapiens, UniProt Q9Y253); assay: Inhibition of C-terminal His6-tagged human DNA polymerase eta (amino acids 1 to 511) using poly(dA)/oligo(dT)18 (A/T = 2/1) and dTTP as the DNA template-primer and nucleotide substrate after 60 mins; procedure, shortened: as §1
Chain of DNA polymerase eta (Q9Y253 whole entry, the tested form may be a part): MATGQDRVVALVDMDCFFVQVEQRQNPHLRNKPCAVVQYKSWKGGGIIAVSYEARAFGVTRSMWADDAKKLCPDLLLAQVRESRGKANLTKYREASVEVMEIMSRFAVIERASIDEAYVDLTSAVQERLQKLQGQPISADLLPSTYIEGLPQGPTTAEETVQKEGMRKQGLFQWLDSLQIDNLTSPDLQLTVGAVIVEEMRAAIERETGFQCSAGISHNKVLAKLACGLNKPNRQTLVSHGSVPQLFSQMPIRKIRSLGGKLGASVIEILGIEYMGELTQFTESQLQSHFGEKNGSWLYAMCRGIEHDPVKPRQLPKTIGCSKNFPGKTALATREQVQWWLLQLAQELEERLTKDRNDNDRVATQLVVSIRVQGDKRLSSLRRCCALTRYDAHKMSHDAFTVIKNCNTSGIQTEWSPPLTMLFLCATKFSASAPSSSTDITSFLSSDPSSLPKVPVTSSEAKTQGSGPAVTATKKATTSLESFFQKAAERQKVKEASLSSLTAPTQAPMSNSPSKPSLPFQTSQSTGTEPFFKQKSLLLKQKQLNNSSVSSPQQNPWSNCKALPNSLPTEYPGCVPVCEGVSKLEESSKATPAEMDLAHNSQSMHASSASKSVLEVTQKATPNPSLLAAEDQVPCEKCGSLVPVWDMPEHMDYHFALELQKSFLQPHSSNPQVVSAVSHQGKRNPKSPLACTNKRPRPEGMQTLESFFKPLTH

[3] = target: Inosine-5'-monophosphate dehydrogenase 2 (Mus musculus, UniProt P24547); assay: Inhibition of mouse IMP dehydrogenase type 2
Chain of Inosine-5'-monophosphate dehydrogenase 2 (P24547 whole entry): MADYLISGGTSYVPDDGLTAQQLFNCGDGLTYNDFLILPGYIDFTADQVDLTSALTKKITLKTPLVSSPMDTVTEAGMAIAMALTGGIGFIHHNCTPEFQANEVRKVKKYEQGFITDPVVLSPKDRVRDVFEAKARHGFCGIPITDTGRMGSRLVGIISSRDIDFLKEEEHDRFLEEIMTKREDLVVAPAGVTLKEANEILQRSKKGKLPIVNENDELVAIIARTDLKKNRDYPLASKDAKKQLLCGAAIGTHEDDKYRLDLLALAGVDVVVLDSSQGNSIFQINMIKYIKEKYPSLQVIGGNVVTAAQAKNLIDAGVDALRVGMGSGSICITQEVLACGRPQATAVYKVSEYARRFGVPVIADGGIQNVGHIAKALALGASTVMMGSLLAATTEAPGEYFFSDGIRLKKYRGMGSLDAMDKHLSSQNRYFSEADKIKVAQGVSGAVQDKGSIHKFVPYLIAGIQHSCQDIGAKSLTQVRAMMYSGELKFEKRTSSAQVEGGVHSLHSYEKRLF
Procedure, shortened: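 Calf primase of pol α and mouse IMP dehydrogenase type II measured by standard assays per manufacturer's specifications. Activity relative to no-compound control (100%).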

[4] = system: RAW264.7; assay: Antiinflammatory activity in mouse RAW264.7 cells assessed as inhibition of LPS-induced TNFalpha secretion at 5 uM treated 30 mins before LPS challenge measured after 24 hrs by ELISA; type: functional, cell-based
Procedure, shortened: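 RAW264.7 cells in MEM with 4.5 g/L glucose, 10% FCS, 5 mM L-glutamine, at 37 °C in 5% CO2. Seeded at 5 × 10⁴ cells/well and grown 24 h. Compound (final 1 and 5 µM) given 30 min before 100 ng/mL LPS. After 24 h, TNF-α in the medium measured by ELISA, relative to the no-compound value (100%). Mean ± SE, n = 4.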

[5] = target: T1, DNA polymerase lambda (Homo sapiens) (UniProt Q9UGP5); assay: Inhibition of recombinant His-tagged human DNA polymerase lambda using poly(dA)/oligo(dT)18 (A/T = 2/1) and dTTP as the DNA template-primer and nucleotide substrate at 10 uM after 60 mins; procedure, shortened: as §1
T1 sequence (whole entry): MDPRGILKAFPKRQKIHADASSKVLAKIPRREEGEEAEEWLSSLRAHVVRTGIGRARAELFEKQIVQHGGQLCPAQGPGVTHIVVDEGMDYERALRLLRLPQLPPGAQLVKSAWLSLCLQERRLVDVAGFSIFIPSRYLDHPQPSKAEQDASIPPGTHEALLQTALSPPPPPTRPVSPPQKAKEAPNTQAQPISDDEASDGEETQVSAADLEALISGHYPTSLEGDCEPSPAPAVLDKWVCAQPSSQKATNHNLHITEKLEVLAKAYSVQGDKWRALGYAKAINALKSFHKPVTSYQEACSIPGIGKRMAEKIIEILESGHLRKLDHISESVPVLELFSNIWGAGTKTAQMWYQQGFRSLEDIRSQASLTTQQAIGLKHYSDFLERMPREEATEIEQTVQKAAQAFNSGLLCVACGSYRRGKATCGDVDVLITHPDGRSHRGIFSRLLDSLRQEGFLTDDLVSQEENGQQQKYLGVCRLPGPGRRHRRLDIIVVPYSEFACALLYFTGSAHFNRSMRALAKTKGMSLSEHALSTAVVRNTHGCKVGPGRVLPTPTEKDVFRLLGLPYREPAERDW

[6] = Inhibition of rice DNA polymerase lambda using poly(dA)/oligo(dT)18 (A/T = 2/1) and dTTP as the DNA template-primer and nucleotide substrate after 60 mins; set-up: species or system Oryza sativa; procedure, shortened: as §1
[7] = species on record: Bos taurus; assay: Inhibition of calf DNA polymerase alpha using poly(dA)/oligo(dT)18 (A/T = 2/1) and dTTP as the DNA template-primer and nucleotide substrate at 10 uM after 60 mins; procedure, shortened: as §1
[8] = target: T2, DNA polymerase kappa (Homo sapiens) (UniProt Q9UBT6); assay: Inhibition of C-terminal His6-tagged human DNA polymerase kappa (amino acids 1 to 560) using poly(dA)/oligo(dT)18 (A/T = 2/1) and dTTP as the DNA template-primer and nucleotide substrate at 10 uM after 60 mins
T2 sequence (whole entry): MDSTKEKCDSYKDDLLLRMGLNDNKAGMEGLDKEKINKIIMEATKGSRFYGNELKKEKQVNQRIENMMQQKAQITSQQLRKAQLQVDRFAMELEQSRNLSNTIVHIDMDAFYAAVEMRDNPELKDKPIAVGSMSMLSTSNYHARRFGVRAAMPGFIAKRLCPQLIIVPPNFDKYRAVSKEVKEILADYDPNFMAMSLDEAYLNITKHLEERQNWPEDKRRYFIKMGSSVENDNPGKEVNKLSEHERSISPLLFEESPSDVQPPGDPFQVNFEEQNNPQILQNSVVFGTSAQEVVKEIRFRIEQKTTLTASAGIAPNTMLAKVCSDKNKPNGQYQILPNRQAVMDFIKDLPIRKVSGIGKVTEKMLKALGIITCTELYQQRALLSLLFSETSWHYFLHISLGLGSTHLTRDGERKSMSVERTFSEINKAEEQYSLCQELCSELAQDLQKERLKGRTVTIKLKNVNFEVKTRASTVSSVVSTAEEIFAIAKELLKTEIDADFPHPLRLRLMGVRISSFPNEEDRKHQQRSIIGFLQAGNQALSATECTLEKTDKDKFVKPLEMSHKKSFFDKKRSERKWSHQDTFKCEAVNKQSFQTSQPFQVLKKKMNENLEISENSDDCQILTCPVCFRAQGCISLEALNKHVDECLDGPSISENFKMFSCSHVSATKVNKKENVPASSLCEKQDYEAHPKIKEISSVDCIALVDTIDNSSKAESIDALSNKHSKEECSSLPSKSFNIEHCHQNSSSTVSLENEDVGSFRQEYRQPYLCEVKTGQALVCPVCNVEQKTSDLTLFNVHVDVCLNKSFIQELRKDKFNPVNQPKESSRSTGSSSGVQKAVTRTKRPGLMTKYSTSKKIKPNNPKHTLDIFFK

[9] = target: T2, DNA polymerase kappa (Homo sapiens); assay: Inhibition of C-terminal His6-tagged human DNA polymerase kappa (amino acids 1 to 560) using bovine deoxyribonuclease 1-treated DNA and dNTP as the DNA template-primer and nucleotide substrate at 10 uM after 60 mins
[10] = Inhibition of human DNA polymerase epsilon using poly(dA)/oligo(dT)18 (A/T = 2/1) and dTTP as the DNA template-primer and nucleotide substrate after 60 mins; procedure, shortened: as §1
[11] = system: HCT-116; assay: Cytotoxicity against human HCT116 cells by WST-1 assay relative to aphidicolin; type: functional, cell-based
[12] = system: HCT-116; assay: Cytotoxicity against human HCT116 cells by WST-1 assay relative to camptothecin; type: functional, cell-based
[13] = Inhibition of human DNA polymerase delta using poly(dA)/oligo(dT)18 (A/T = 2/1) and dTTP as the DNA template-primer and nucleotide substrate after 60 mins; procedure, shortened: as §1

SMILES	IC50 [1]	IC50 [2]	IC50 [3]	Activity [4]	inhibition [5]	IC50 [6]	inhibition [7]	inhibition [8]	inhibition [9]	IC50 [10]	Activity [11]	Activity [12]	IC50 [13]
CCCCCCCCCCCC(=O)Oc1cccc2c1C(=O)C=CC2=O	7.9 µM	6.9 µM	> 100 µM	Active	Active	> 100 µM	Active	Active	Active	6.6 µM	–	–	–
CCCCCCCC/C=C\CCCCCCCC(=O)Oc1cccc2c1C(=O)C=CC2=O	10.8 µM	8.4 µM	> 100 µM	–	Active	> 200 µM	Active	Active	Active	0.7 µM	Active	Active	0.74 µM
